Common to all, as to format: functional
In assay [1] the test system is Staphylococcus aureus. Briefly: Antimicrobial activity against methicillin-susceptible Staphylococcus aureus by agar dilution CLSI method. The gist of the method:
(§1)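 CLSI agar dilution MIC against S. aureus clinical isolates. Calcium was added to the medium for daptomycin testing. Vancomycin plates were read after a full 24-h incubation.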
On the technique in general: Agar dilution tests growth on a series of plates holding different concentrations.

Assay [2] concerns Staphylococcus aureus. Briefly: Antimicrobial activity against methicillin-resistant Staphylococcus aureus by agar dilution CLSI method. The gist of the method:
as §1

Assay [3] relates to Staphylococcus aureus. Description: Antimicrobial activity against community-acquired vancomycin-intermediate Staphylococcus aureus 504 by agar dilution CLSI method. The gist of the method:
as §1

Assay [4] has as its system Staphylococcus aureus. Description: Antimicrobial activity against vancomycin-intermediate Staphylococcus aureus 504 after 22 passages by multi-step resistance selection technique. The gist of the method: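 Multistep selection: S. aureus strains (MSSA and MRSA, including VISA and VRSA) were passaged serially once daily in subinhibitory concentrations of each antimicrobial. Mutant and parent identities were confirmed by pulsed-field gel electrophoresis at the end of the study. Mutant MIC stability was checked after 10 daily subcultures on antibiotic-free media.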

In assay [5] the test system is Staphylococcus aureus. Briefly: Antimicrobial activity against vancomycin-resistant Staphylococcus aureus 509 Michigan after 28 passages by multi-step resistance selection technique. The gist of the method:
(§2)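 Multistep selection: 10 S. aureus strains (8 MRSA incl. two VRSA, two VISA; 2 MSSA) serially passaged daily at subinhibitory concentrations of each antimicrobial; MICs of mutants retested and compared with parent; clone identity versus parent confirmed by pulsed-field gel electrophoresis at study end.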

The test system of assay [6] is Staphylococcus aureus. Description: Antimicrobial activity against vancomycin-resistant Staphylococcus aureus 510 Hershey after 50 passages by multi-step resistance selection technique. The gist of the method: as §2
The test system of assay [7] is Staphylococcus aureus. Briefly: Antimicrobial activity against methicillin-resistant Staphylococcus aureus 547 after 48 passages by multi-step resistance selection technique. The gist of the method: (§3)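 Multistep selection by daily serial passage of each strain in subinhibitory drug concentrations for the stated number of passages. Mutant MIC was then determined. Identity of mutants and parents was confirmed by pulsed-field gel electrophoresis.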

In assay [8] the test system is Staphylococcus aureus. Description: Antimicrobial activity against methicillin-susceptible Staphylococcus aureus 540 after 36 passages by multi-step resistance selection technique. The gist of the method:
as §3

Assay [9] has as its system Staphylococcus aureus. Briefly: Antimicrobial activity against methicillin-susceptible Staphylococcus aureus 543 after 15 passages by multi-step resistance selection technique. The gist of the method:
as §3

Assay [10] has as its system Staphylococcus aureus. Briefly: Antimicrobial activity against panton-valentine leukocidin-negative community-acquired methicillin-resistant Staphylococcus aureus 481 after 37 passages with Linezolid measured after 10 antibiotic-free subculture by multi-step resistance selection technique. The gist of the method:
(§4)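 Mutants from multistep daily serial passage in subinhibitory drug were then subcultured daily 10 times on antibiotic-free medium. MIC was redetermined after these subcultures to assess stability. Clone identity was checked by pulsed-field gel electrophoresis.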

Assay [11] has as its system Staphylococcus aureus. Description: Antimicrobial activity against panton-valentine leukocidin-positive community-acquired methicillin-resistant Staphylococcus aureus 490 after 22 passages with Linezolid measured after 10 antibiotic-free subculture by multi-step resistance selection technique. The gist of the method:
(§5)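 Multistep-selected mutants (daily passage at subinhibitory drug levels) then subcultured 10 times daily on antibiotic-free medium; MIC redetermined afterwards and compared with the MIC recorded at the end of selection; clone identity to parent checked by pulsed-field gel electrophoresis.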

Assay [12] has as its system Staphylococcus aureus. Description: Antimicrobial activity against vancomycin-intermediate Staphylococcus aureus 504 after 22 passages with Linezolid measured after 10 times antibiotic-free subculture by multi-step resistance selection technique. The gist of the method:
as §5

The subject of assay [13] is Staphylococcus aureus. Description: Antimicrobial activity against vancomycin-resistant Staphylococcus aureus 509 Michigan after 28 passages with Linezolid measured after 10 antibiotic-free subculture by multi-step resistance selection technique. The gist of the method: as §5
Assay [14] deals with Staphylococcus aureus. Description: Antimicrobial activity against methicillin and vancomycin-resistant Staphylococcus aureus 510 after single-step resistance selection by agar dilution CLSI method. The gist of the method: (§6)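 Single-step selection on drug-containing agar across 10 strains (2 MSSA, 8 MRSA, including VRSA and VISA). Colonies arising on confluent background growth were retested by CLSI agar dilution MIC. Resistance was defined as an MIC more than 4× the parent MIC.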

Assay [15] concerns Staphylococcus aureus. Description: Antimicrobial activity against methicillin and vancomycin-resistant Staphylococcus aureus 509 after single-step resistance selection by agar dilution CLSI method. The gist of the method:
as §6

For assay [16], the system named is Staphylococcus aureus. Briefly: Antimicrobial activity against panton-valentine leukocidin-negative community-acquired methicillin-resistant Staphylococcus aureus 481 after 37 passages by multi-step resistance selection technique. The gist of the method: as §3
The subject of assay [17] is Staphylococcus aureus. Description: Antimicrobial activity against panton-valentine leukocidin-positive community-acquired methicillin-resistant Staphylococcus aureus 490 after 22 passages by multi-step resistance selection technique. The gist of the method: as §2
Assay [18] has as its system Staphylococcus aureus. Description: Antimicrobial activity against methicillin-resistant Staphylococcus aureus 547 after 48 passages with Linezolid measured after 10 antibiotic-free subculture by multi-step resistance selection technique. The gist of the method: as §4
Assay [19] has as its system Staphylococcus aureus. Briefly: Antimicrobial activity against methicillin-susceptible Staphylococcus aureus 540 after 36 passages with Linezolid measured after 10 antibiotic-free subculture by multi-step resistance selection technique. The gist of the method:
as §4

Assay [20] concerns Staphylococcus aureus. Briefly: Antimicrobial activity against methicillin-susceptible Staphylococcus aureus 543 after 15 passages with Linezolid measured after 10 antibiotic-free subculture by multi-step resistance selection technique. The gist of the method: as §4
Assay [21] concerns Staphylococcus aureus. Briefly: Antimicrobial activity against methicillin-resistant vancomycin-intermediate Staphylococcus aureus 555 after single-step resistance selection by agar dilution CLSI method. The gist of the method: as §6
Assay [22] concerns Staphylococcus aureus. Description: Antimicrobial activity against methicillin-resistant vancomycin-intermediate Staphylococcus aureus 504 after single-step resistance selection by agar dilution CLSI method. The gist of the method: as §6
Assay [23] concerns Staphylococcus aureus. Description: Antimicrobial activity against methicillin-resistant Staphylococcus aureus 481 after single-step resistance selection by agar dilution CLSI method. The gist of the method: as §6
Assay [24] concerns Staphylococcus aureus. Description: Antimicrobial activity against methicillin-resistant Staphylococcus aureus 490 after single-step resistance selection by agar dilution CLSI method. The gist of the method:
as §6

Assay [25] has as its system Staphylococcus aureus. Description: Antimicrobial activity against methicillin-resistant Staphylococcus aureus 525 after single-step resistance selection by agar dilution CLSI method. The gist of the method: as §6
The test system of assay [26] is Staphylococcus aureus. Description: Antimicrobial activity against methicillin-resistant Staphylococcus aureus 547 after single-step resistance selection by agar dilution CLSI method. The gist of the method:
as §6

In assay [27] the test system is Staphylococcus aureus. Description: Antimicrobial activity against methicillin-susceptible Staphylococcus aureus 540 after single-step resistance selection by agar dilution CLSI method. The gist of the method: as §6
Assay [28] relates to Staphylococcus aureus. Description: Antimicrobial activity against methicillin-susceptible Staphylococcus aureus 543 after single-step resistance selection by agar dilution CLSI method. The gist of the method:
as §6

≈ marks a conversion by molar mass, not a printed value.

From ChEMBL document CHEMBL1137665, “Antistaphylococcal activity of CG400549, a new experimental FabI inhibitor, compared with that of other agents” (2007) come the findings set out here.

By MIC50 is commonly meant an inhibitory concentration at the 50% level, which refers to growth in some studies and to a panel of isolates in others. Low readings indicate greater potency, high ones weaker potency. For orientation: MIC90 means an inhibitory concentration at the 90% level, which refers to growth in some studies and to a panel of isolates in others. The low end stands for higher susceptibility, the high end for lower susceptibility. One may read the MIC as the lowest concentration found to suppress growth. On to `CC(=O)NC[C@H]1CN(c2ccc(N3CCOCC3)c(F)c2)C(=O)O1` [LINEZOLID], for which the MIC50 against Staphylococcus aureus [1] and with Staphylococcus aureus [2] was 1 µg/mL (≈ 2.96 µM) in each case. Also, the MIC90 in the assay with Staphylococcus aureus [1] and against Staphylococcus aureus [2] was 2 µg/mL (≈ 5.93 µM) each time. In addition, the MIC with Staphylococcus aureus [3] turned out to be 1 µg/mL (≈ 2.96 µM); against Staphylococcus aureus [4], 8 µg/mL (≈ 23.7 µM); against Staphylococcus aureus [5], 16 µg/mL (≈ 47.4 µM); against Staphylococcus aureus [6], 16 µg/mL (≈ 47.4 µM); in the assay on Staphylococcus aureus [7], 32 µg/mL (≈ 94.9 µM); in the assay on Staphylococcus aureus [8] it was 32 µg/mL (≈ 94.9 µM). Also, the MIC in the assay with Staphylococcus aureus [9] was 32 µg/mL (≈ 94.9 µM); in the assay with Staphylococcus aureus [10] it was 32 µg/mL (≈ 94.9 µM); in the assay on Staphylococcus aureus [11], 32 µg/mL (≈ 94.9 µM); in the assay with Staphylococcus aureus [12], 8 µg/mL (≈ 23.7 µM); in the assay with Staphylococcus aureus [13] it was 32 µg/mL (≈ 94.9 µM); with Staphylococcus aureus [14], 0.5 µg/mL (≈ 1.48 µM). Also, the minimum inhibitory concentration (MIC) with Staphylococcus aureus [15] was determined as 0.5 µg/mL (≈ 1.48 µM); against Staphylococcus aureus [16], 32 µg/mL (≈ 94.9 µM); in the assay on Staphylococcus aureus [17] it was 32 µg/mL (≈ 94.9 µM); in the assay with Staphylococcus aureus [18] it was 32 µg/mL (≈ 94.9 µM); in the assay with Staphylococcus aureus [19], 16 µg/mL (≈ 47.4 µM); against Staphylococcus aureus [20], 32 µg/mL (≈ 94.9 µM). In addition, the minimum inhibitory concentration (MIC) with Staphylococcus aureus [21], in the assay on Staphylococcus aureus [22], with Staphylococcus aureus [23], with Staphylococcus aureus [24], in the assay on Staphylococcus aureus [25] and in the assay on Staphylococcus aureus [26] was 0.5 µg/mL (≈ 1.48 µM) throughout. The MIC with Staphylococcus aureus [27] and in the assay on Staphylococcus aureus [28] was 0.5 µg/mL (≈ 1.48 µM) throughout.
In the assay with Staphylococcus aureus [1], `C[C@H]1COc2c(N3CCN(C)CC3)c(F)cc3c(=O)c(C(=O)O)cn1c23.C[C@H]1COc2c(N3CCN(C)CC3)c(F)cc3c(=O)c(C(=O)O)cn1c23.O` [LEVOFLOXACIN] had an MIC50 of 0.25 µg/mL and an MIC90 of 4 µg/mL. In the assay on Staphylococcus aureus [2], this compound registered an MIC50 of 1 µg/mL and an MIC90 of more than 32 µg/mL.
